Tested on: Rattus norvegicus
Experiment: Toxicity in water-deprived Sprague-Dawley rat assessed as effect on water drinking time during nonpunished period at 20 mg/kg, po by Vogel conflict test
Type: organism-based
Settings: in vivo
Outline: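 Water-deprived male Sprague-Dawley rats (n = 6–8) drank during unpunished and punished periods, with licking suppressed by mild shock in punished periods. Compounds were given 30 min before testing. Analysis was ANOVA with Dunnett's test.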

For `CNC1=Nc2ccc(Cl)cc2C(c2ccccc2)=[N+]([O-])C1` [CHLORDIAZEPOXIDE], the Activity was “Non-Toxic”.
